TRPC4 agonist – opens the mouse TRPC4 cation channel; HEK293 TRPC4beta/mu-opioid, Fluo4 calcium fluorescence; hits give high values; AID 2237; B-score at 10 µM; 0.49% of 310,000 active;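 active means B-score above 5 SD of library B-scores, and initial fluorescence ratio not above library mean plus 5 SD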;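 further: positive B-score marks a calcium rise read as TRPC4 activation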
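Assay system: HEK293 stable line with TRPC4beta plus mu-opioid receptor. Times: dye 45 min RT, read 110 s. Measured by: kinetic Fluo4 calcium fluorescence. Measure: B score of integrated ratio. Controls: assay buffer as low control, maximal DAMGO as high control.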
TRPC6 inhibitor – blocks the mouse TRPC6 cation channel; 1.1% of 310,000 active; AID 2553; B-score at 10 µM; HEK293-TRPC6, membrane potential dye, ACh-evoked depolarization; hits give low values;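 active means B-score under library mean minus 3 SD, initial fluorescence not abnormally high, positive integrated signal ratio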;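 further: B-score derived from integrated fluorescence ratio over the kinetic read; more negative B-score means stronger inhibition of depolarization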
Target sequence (Q61143 whole entry, looked up): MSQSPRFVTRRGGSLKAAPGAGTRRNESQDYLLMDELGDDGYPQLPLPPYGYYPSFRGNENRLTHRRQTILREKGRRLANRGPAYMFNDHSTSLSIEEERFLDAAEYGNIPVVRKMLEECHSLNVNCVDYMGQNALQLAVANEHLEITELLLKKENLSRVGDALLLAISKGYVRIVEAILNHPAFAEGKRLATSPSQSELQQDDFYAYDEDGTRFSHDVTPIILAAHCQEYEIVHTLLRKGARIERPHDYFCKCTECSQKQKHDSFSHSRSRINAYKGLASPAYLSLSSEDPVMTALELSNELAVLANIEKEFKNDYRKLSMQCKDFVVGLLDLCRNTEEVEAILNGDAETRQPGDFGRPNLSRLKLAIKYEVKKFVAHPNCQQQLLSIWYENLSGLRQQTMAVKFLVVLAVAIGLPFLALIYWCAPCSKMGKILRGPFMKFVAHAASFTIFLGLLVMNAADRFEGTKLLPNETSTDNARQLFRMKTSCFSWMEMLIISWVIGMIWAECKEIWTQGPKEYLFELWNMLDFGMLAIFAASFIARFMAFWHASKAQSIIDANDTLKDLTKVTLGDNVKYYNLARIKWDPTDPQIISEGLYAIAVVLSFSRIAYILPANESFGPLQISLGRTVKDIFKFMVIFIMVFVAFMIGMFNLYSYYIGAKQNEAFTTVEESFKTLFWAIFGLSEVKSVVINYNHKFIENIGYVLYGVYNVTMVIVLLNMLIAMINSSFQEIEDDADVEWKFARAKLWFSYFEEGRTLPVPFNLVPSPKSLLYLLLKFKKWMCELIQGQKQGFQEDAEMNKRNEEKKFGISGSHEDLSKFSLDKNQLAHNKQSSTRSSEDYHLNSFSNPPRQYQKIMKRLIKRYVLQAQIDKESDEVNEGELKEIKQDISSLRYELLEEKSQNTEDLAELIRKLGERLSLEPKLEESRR
TRPC4 block – TRPC4 (mouse) channel inhibition; B-score at 10 µM; HEK293 TRPC4beta/mu-opioid, DAMGO-evoked Fluo4 calcium flux; hits give low values; 0.39% of 300,000 active; Q9QUQ5;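 active means B-score over 3 SD under the library average, no early fluorescence shift, positive overall ratio signal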
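test system = HEK293 cells with stable TRPC4beta plus mu-opioid receptor expression | detection = Fluo4 Ca2+ flux fluorescence | read-out = integrated fluorescence ratio relative to baseline, converted to per-well B score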
TRPC6 act – activates the mouse TRPC6 cation channel. B-score at 10 µM. 0.13% of 310,000 active. HEK293-TRPC6 membrane potential dye fluorescence; hits give high values;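 active means B-score of the integrated fluorescence ratio above library mean plus 3 SD, and starting fluorescence ratio within library mean plus 5 SD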;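 further: higher score means more depolarization so channel activation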
TRPC4 PAM – allosteric potentiators of mouse TRPC4 channel; Q9QUQ5; HEK293 TRPC4beta/mu-opioid, DAMGO EC20, Fluo-4 Ca2+ flux; hits give high values; B-score at 10 µM; 0.42% of 310,000 active; AID 2227;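 active means B-score of calcium response area above 5 SD of library B-scores, with initial fluorescence ratio within 5 SD of library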;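 further: B-score of integrated fluorescence ratio over time as area under calcium response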
An asterisk follows results filed as active; i = inactive. An excerpt weighted towards active compounds, which were near 2.3% of everything screened.

SMILES	TRPC4 agonist	TRPC6 inhibitor	TRPC4 block	TRPC6 act	TRPC4 PAM
O=C(CSc1nnc(-c2cccnc2)o1)N1CCCCC1	i	i	i	i	i
CCOc1ccc(S(=O)(=O)N2CCOCC2)cc1NC(=O)CSCc1c(C)noc1C	i	i	i	i	10*
Clc1cccc(Cl)c1C1Nc2cccc3cccc(c23)N1	i	-5.5*	i	i	i
COC(C[C@H]1O[C@H]1[C@H](O)[C@@H](C)OCc1ccccc1)OC	i	i	i	i	i
CC12CC(O)C3c4ccc(O)cc4CCC3C1CC/C2=N\O (stereo not drawn)	i	i	i	i	i
N#CCC(=O)Nc1ccc(C(=O)OCC(=O)N(Cc2ccccc2)C2CCS(=O)(=O)C2)cc1 (stereo not drawn)	i	i	i	i	i
CCN(CC)CCN1C(=O)C2C(C(=O)Nc3cc(C)cc(C)c3)C3C=CC2(O3)C1C(=O)NC1CCCCC1 (stereo not drawn)	47*	i	i	i	i
COc1cc(OC)c(C(=O)OCC(=O)NCCC2=CCCCC2)cc1OC	i	i	i	i	i
CCOC(=O)c1c(-c2ccccc2)c2cc(OC)ccc2n1CCCN(C)C	i	i	i	i	i
COc1ccc(CNC(=O)CN(C)Cc2ccccc2F)cc1OC	i	i	-6*	i	i
CCCN(CCC)CCCNC(=O)c1cc2c(=O)[nH]c3ccccc3c2s1	80*	i	i	i	i
O=C1Nc2ccccc2/C1=N/N=C/c1ccc(-c2ccc([N+](=O)[O-])cc2)o1	i	i	i	i	i
COc1ccc(CCNC/C=C/c2ccccc2)cc1	106*	i	i	i	i
COc1ccc(N(C(C)=O)c2nc3ccccc3[nH]2)cc1	i	i	i	i	i
CSc1ccccc1C(=O)NCC(c1ccco1)N(C)C (stereo not drawn)	i	i	i	i	i
Clc1ccc(N=C2SCC3CCCCN23)cc1 (stereo not drawn)	i	i	i	i	23*
CN(C)c1ccc(CNS(=O)(=O)c2ccc3c(c2)NC(=O)CS3)cc1	i	i	i	i	i
CC[n+]1c(/C=C/c2ccc(N(C)C)cc2)ccc2ccccc21	i	i	i	i	i
COc1ccc(/C=C/C(=O)Oc2cc(O)cc(O)c2)cc1	i	i	-7*	i	i
CN(C(=O)Cn1cccc1C1=NC(c2ccccc2)CO1)c1ccccc1 (stereo not drawn)	i	i	i	i	i
OC1(c2cccs2)CN(c2ccc(Cl)cc2)C2=[N+]1CCCS2 (stereo not drawn)	i	i	i	i	i
CCc1nc2ccccc2c(C(=O)Nc2ccc(C)cc2)c1C	i	i	i	i	i
O=C(Nc1cccc(S(=O)(=O)N2CCCCCC2)c1)C1=COCCO1	i	i	i	i	i
Cc1ccc(NC(=O)c2cccc3c2C(=O)N(C2CCCCC2)C3)c(Cl)c1	i	i	i	i	i
Cc1cccn2c(=O)c3cc(C#N)c(=NC(=O)c4cccs4)n(CC(C)C)c3nc12	i	i	i	i	i
SMILES	TRPC4 agonist	TRPC6 inhibitor	TRPC4 block	TRPC6 act	TRPC4 PAM
O=C1S/C(=C\c2ccc(O)c([N+](=O)[O-])c2)C(=O)N1c1ccccc1Cl	i	i	-10*	i	i
Cc1oc(-c2ccc(Cl)cc2)nc1CSCC(=O)NC1CCN(Cc2ccccc2)CC1	i	i	i	i	12*
CC1Cc2ccccc2N1C(=O)CSc1nnc(N)s1 (stereo not drawn)	i	i	i	i	i
Cc1cc(OCc2nnc(SCC(=O)O)n2-c2ccccc2)ccc1Cl	i	i	i	i	i
CCOc1ccccc1CN1CCN(Cc2cccc3nonc23)CC1CCO (stereo not drawn)	i	i	-6*	i	i
CCCCc1c(O)nc(SCC(=O)Nc2cccc3ccccc23)n(-c2ccccc2OC)c1=O	i	i	-5*	i	i
Fc1ccc(-c2nnc(CN3CCN(c4ncc(C(F)(F)F)cc4Cl)CC3)o2)cc1	109*	i	i	i	i
c1ccc(-c2ncc(CN3CCN(c4ccccn4)CC3)[nH]2)cc1	i	i	-6*	i	i
CN(C)S(=O)(=O)c1cccc(C(=O)NCC(=O)NC2CCN(Cc3ccccc3)CC2)c1	i	i	i	i	i
CC1(C)C(=O)OC(/C=C\c2ccccc2)C(C)(C)C1=O (stereo not drawn)	i	i	i	i	i
COc1cc(/C=N/Nc2ccccn2)ccc1O	i	i	i	i	i
CC(C)(C)CNc1cc(N2CCCC2)ccc1[N+](=O)[O-]	i	i	i	i	i
Cc1sc(NC(=O)C2CCCCC2C(=O)O)c(C(N)=O)c1-c1ccc(C(C)(C)C)cc1 (stereo not drawn)	i	i	-5*	i	i
CCCCN(CC)CCNC(=O)C1CCCN(S(=O)(=O)c2cccc3nsnc23)C1 (stereo not drawn)	73*	i	i	i	i
Cn1c(CN2CCN(c3cccc(Cl)c3)CC2)nc2ccccc21	84*	i	i	i	i
CCc1cc(OCCN(C)C)ccc1Cl	100*	i	i	i	26*
CC1CC(C)(C)NC(=S)O1 (stereo not drawn)	i	i	i	i	i
O=C(Nc1cccc(Cl)c1)NC1CCN(C2CCCCC2)C1 (stereo not drawn)	46*	i	i	i	i
COc1cc2ccccc2cc1C(=O)N(CCN(C)C)c1nc2c(OC)ccc(OC)c2s1	i	i	i	i	i
CCCN(CCC)CCCNS(=O)(=O)c1ccc2c(c1)oc(=O)n2C	56*	i	i	i	i
CC(C)C1Oc2ccccc2N(CC(=O)NC2CCCCC2)C1=O (stereo not drawn)	i	i	i	i	i
Cc1csc(NC(=O)c2sc3nc(-c4cccs4)ccc3c2N)n1	47*	i	i	i	10*
O=C1OC(N2CCN(C/C=C/c3ccccc3)CC2)c2ccccc21 (stereo not drawn)	83*	i	i	i	i

High-throughput results from PubChem.
